We go through 34 compounds from ChEMBL document CHEMBL4425095, “Novel Cephalosporins Selectively Active on Nonreplicating Mycobacterium tuberculosis” (J Med Chem, 2016).

As a reminder, the MIC90 is the lowest concentration that inhibits either 90% of growth or 90% of the strains tested, depending on the study.

The structures appear in SMILES notation. ≈ marks a conversion by molar mass, not a printed value. Some results are limits rather than exact numbers.

Common to all, as to assay type: functional
In assay [1] the test system is Mycobacterium tuberculosis. The experiment in a line: Antimycobacterial activity against non-replicating Mycobacterium tuberculosis mc2 6220 harboring panCD/lysA deletion mutant incubated for 7 days measured at OD580 = 0.1 by two-fold serial dilution method. Put shortly:
(§1)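 M. tuberculosis mc26220 washed twice in PBS-tyloxapol and resuspended in Sauton's-based nonreplicating medium (pH 5.0, butyrate 0.05%, BSA, tyloxapol, lysine, pantothenate, 0.5 mM NaNO2). Incubated at 1% O2, 5% CO2 with 2-fold serially diluted compound from DMSO. After 3 days, diluted 5-fold in fresh replicating medium for outgrowth at 20% O2. Reported as MIC90.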

Assay [2] has as its system Mycobacterium tuberculosis. As to the kind of experiment: Antimycobacterial activity against non-replicating Mycobacterium tuberculosis mc2 6220 harboring panCD/lysA deletion mutant incubated for 7 days measured at OD580 = 0.01 by two-fold serial dilution method. The procedure, abridged: as §1
For assay [3], the system named is Mycobacterium tuberculosis. The experiment in a line: Antimycobacterial activity against replicating Mycobacterium tuberculosis mc2 6220 harboring panCD/lysA deletion mutant by two-fold serial dilution method. Put shortly:
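M. tuberculosis mc26220 in replicating medium supplemented with glycerol (final 0.5%), OADC, casamino acids 0.05%, lysine 240 μg/mL and pantothenate 24 μg/mL. Exposed to 2-fold serially diluted compound from DMSO. OD580 read after 7 days at 20% O2, 5% CO2. Reported as MIC90.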

As to `COc1ccc(CCC(=O)N[C@@H]2C(=O)N3C(c4nc(C)no4)=C(C)CS[C@H]23)cc1`, the MIC90 in assay [1] is 1.68 µg/mL (≈ 4.05 µM); in assay [2], 1.13 µg/mL (≈ 2.73 µM); in assay [3] it was above 100 µg/mL.

With `COC(=O)C1=C(C)CS[C@@H]2[C@H](NC(=O)COc3ccc(Cl)cc3)C(=O)N12`, the values for the MIC90 in assay [1], in assay [2] and in assay [3] were 1.25 µg/mL (≈ 3.15 µM), 0.95 µg/mL (≈ 2.39 µM) and above 100 µg/mL, respectively.

`CC1=CS[C@@H]2[C@H](NC(=O)COc3ccccc3)C(=O)N2[C@H]1COS(=O)(=O)c1ccc(Br)cc1`: the MIC90 in assay [1] was above 55.34 µg/mL; in assay [2] it was above 55.34 µg/mL; in assay [3] it was above 83.24 µg/mL.

Take `CCCc1noc(C2=C(C)CS[C@@H]3[C@H](NC(=O)CCc4ccc(C)cc4)C(=O)N23)n1`: the MIC90 is 2.32 µg/mL (≈ 5.44 µM) in assay [1], 0.98 µg/mL (≈ 2.3 µM) in assay [2] and above 100 µg/mL in assay [3].

With `CCCOC(=O)C1=C(C)CS[C@@H]2[C@H](NC(=O)CCc3ccccc3)C(=O)N12`, the figures for the MIC90 in assay [1], in assay [2] and in assay [3] were 1.24 µg/mL (≈ 3.19 µM), 0.6 µg/mL (≈ 1.54 µM) and 53.64 µg/mL (≈ 138 µM), respectively.

Consider `CC1=C(c2nc(C)no2)N2C(=O)[C@@H](NC(=O)Cc3ccccc3)[C@H]2SC1`, for which the values for the MIC90 in assay [1] and in assay [3] were 1.61 µg/mL (≈ 4.35 µM) and above 100 µg/mL, respectively.

On to `CCCc1noc(C2=C(C)CS[C@@H]3[C@H](NC(=O)c4ccc(Cl)cc4)C(=O)N23)n1`, for which the MIC90 in assay [1] is 2.28 µg/mL (≈ 5.44 µM); in assay [2], 1.06 µg/mL (≈ 2.53 µM); in assay [3], above 100 µg/mL.

`CCOC(=O)C1=C(C)CS[C@@H]2[C@H](NC(=O)COc3ccc(Cl)cc3)C(=O)N12`: the values for the MIC90 in assay [1], in assay [2] and in assay [3] were 2.38 µg/mL (≈ 5.79 µM), 1.07 µg/mL (≈ 2.6 µM) and above 100 µg/mL, respectively.

With `CC1=C(C(=O)O)N2C(=O)[C@@H](NC(=O)Cc3ccc(Cl)cc3)[C@H]2SC1`, the MIC90 in assay [1] is above 36.68 µg/mL; in assay [2] it was above 36.68 µg/mL; in assay [3], 81.38 µg/mL (≈ 222 µM).

Turning to `COc1ccc(CCC(=O)N[C@@H]2C(=O)N3C(C(=O)O)=C(C)CS[C@H]23)cc1`, the MIC90 in assay [1] was above 37.64 µg/mL; in assay [2], above 37.64 µg/mL; in assay [3], above 100 µg/mL.

On to `CCCc1noc(C2=C(C)CS[C@@H]3[C@H](NC(=O)COc4ccc(Cl)cc4)C(=O)N23)n1`, for which the MIC90 was 3.87 µg/mL (≈ 8.62 µM) in assay [1], 1.36 µg/mL (≈ 3.03 µM) in assay [2] and above 100 µg/mL in assay [3].

Take `CCOC(=O)C1=C(C)CS[C@@H]2[C@H](NC(=O)CCc3ccc(OC)cc3)C(=O)N12`: the results for the MIC90 in assay [1], in assay [2] and in assay [3] were 0.51 µg/mL (≈ 1.26 µM), 0.4 µg/mL (≈ 0.989 µM) and 21.37 µg/mL (≈ 52.8 µM), respectively.

As for `CC1=C(c2nc(C)no2)N2C(=O)[C@@H](NC(=O)OCC(C)(C)C)[C@H]2SC1`, the MIC90 in assay [1] was 1.03 µg/mL (≈ 2.81 µM); in assay [3] it was above 100 µg/mL.

With `CCCN(O)C(=O)C1=C(C)CS[C@@H]2[C@H](NC(=O)COc3ccccc3)C(=O)N12`, the MIC90 in assay [1] was above 40.55 µg/mL; in assay [2], above 40.55 µg/mL; in assay [3], above 100 µg/mL.

Take `CC1=C(c2nc(C)no2)N2C(=O)[C@@H](NC(=O)OCC(Cl)(Cl)Cl)[C@H]2SC1`: the MIC90 was 0.92 µg/mL (≈ 2.15 µM) in assay [1], 0.46 µg/mL (≈ 1.08 µM) in assay [2] and above 100 µg/mL in assay [3].

Turning to `CCCOC(=O)C1=C(C)CS[C@@H]2[C@H](NC(=O)CCc3ccc(OC)cc3)C(=O)N12`, the MIC90 in assay [1] was below 0.2 µg/mL; in assay [2], below 0.2 µg/mL; in assay [3] it was above 100 µg/mL.

As to `CC1=C(c2nc(C)no2)N2C(=O)[C@@H](NC(=O)Cc3ccc(Cl)c(Cl)c3)[C@H]2SC1`, the results for the MIC90 in assay [1] and in assay [3] were 0.28 µg/mL (≈ 0.637 µM) and above 100 µg/mL, respectively.

Take `CCOC(=O)C1=C(C)CS[C@@H]2[C@H](NC(=O)COc3ccccc3)C(=O)N12`: the MIC90 was 1.71 µg/mL (≈ 4.54 µM) in assay [1], 0.66 µg/mL (≈ 1.75 µM) in assay [2] and 57.85 µg/mL (≈ 154 µM) in assay [3].

In the case of `CC1=C(c2nc(C)no2)N2C(=O)[C@@H](NC(=O)COc3ccccc3)[C@H]2SC1`, the values for the MIC90 in assay [1], in assay [2] and in assay [3] were 1.85 µg/mL (≈ 4.79 µM), 0.88 µg/mL (≈ 2.28 µM) and above 100 µg/mL, respectively.

Regarding `CCCCOC(=O)C1=C(C)CS[C@@H]2[C@H](NC(=O)CCc3ccccc3)C(=O)N12`, the MIC90 in assay [1] is below 0.24 µg/mL; in assay [2], 0.21 µg/mL (≈ 0.522 µM); in assay [3], above 100 µg/mL.

In turn, `CCCc1noc(C2=C(C)CS[C@@H]3[C@H](NC(=O)CCc4ccc(Cl)cc4)C(=O)N23)n1` registered an MIC90 in assay [3] above 100 µg/mL.

On to `CCCOC(=O)C1=C(C)CS[C@@H]2[C@H](NC(=O)[C@H](N)c3ccccc3)C(=O)N12`, for which the MIC90 in assay [1] is 15.46 µg/mL (≈ 39.7 µM); in assay [3], above 100 µg/mL.

On to `CC1=C(c2nc(C)no2)N2C(=O)[C@@H](NC(=O)[C@H](N)c3ccccc3)[C@H]2SC1`, for which the MIC90 in assay [1] was 44.05 µg/mL (≈ 114 µM); in assay [3], above 100 µg/mL.

Take `CCC(C)OC(=O)C1=C(C)CS[C@@H]2[C@H](NC(=O)CCc3ccc(OC)cc3)C(=O)N12` (some centres not stated): the MIC90 in assay [1] was 2.95 µg/mL (≈ 6.82 µM); in assay [2], 1.57 µg/mL (≈ 3.63 µM); in assay [3], above 100 µg/mL.

Regarding `CCCOC(=O)C1=C(C)CS[C@@H]2[C@H](NC(=O)COc3ccc(OC)cc3)C(=O)N12`, the MIC90 in assay [1] was 0.81 µg/mL (≈ 1.93 µM); in assay [2], 0.39 µg/mL (≈ 0.927 µM); in assay [3] it was above 100 µg/mL.

For `C#CCNC(=O)C1=C(C)CS[C@@H]2[C@H](NC(=O)COc3ccccc3)C(=O)N12`, the MIC90 in assay [1] is above 38.54 µg/mL; in assay [2], above 38.54 µg/mL; in assay [3], above 100 µg/mL.

In the case of `CCCc1noc(C2=C(C)CS[C@@H]3[C@H](NC(=O)Cc4ccc(C)cc4)C(=O)N23)n1`, the MIC90 was 0.64 µg/mL (≈ 1.55 µM) in assay [1] and above 100 µg/mL in assay [3].

As to `CC1=C(c2nc(C)no2)N2C(=O)[C@@H](NC(=O)Cc3ccc(Cl)cc3)[C@H]2SC1`, the MIC90 in assay [1] was 1.13 µg/mL (≈ 2.79 µM); in assay [3], above 100 µg/mL.

As to `COc1ccc(CC(=O)N[C@@H]2C(=O)N3C(c4nc(C)no4)=C(C)CS[C@H]23)cc1`, the MIC90 was 3.25 µg/mL (≈ 8.12 µM) in assay [1] and above 100 µg/mL in assay [3].

Regarding `CC1=C(c2nc(C)no2)N2C(=O)[C@@H](NC(=O)Cc3ccc(C)cc3)[C@H]2SC1`, the MIC90 is 1.75 µg/mL (≈ 4.55 µM) in assay [1] and above 100 µg/mL in assay [3].

Turning to `CCCc1noc(C2=C(C)CS[C@@H]3[C@H](NC(=O)Cc4ccc(OC)cc4)C(=O)N23)n1`, the MIC90 in assay [1] was 0.77 µg/mL (≈ 1.8 µM); in assay [3], above 100 µg/mL.

Take `CCCc1noc(C2=C(C)CS[C@@H]3[C@H](NC(=O)Cc4ccccc4)C(=O)N23)n1`: the figures for the MIC90 in assay [1] and in assay [3] were 1.04 µg/mL (≈ 2.61 µM) and above 100 µg/mL, respectively.

`CCSC(=O)N[C@@H]1C(=O)N2C(c3nc(C)no3)=C(C)CS[C@H]12`: the figures for the MIC90 in assay [1] and in assay [3] were 1.84 µg/mL (≈ 5.4 µM) and above 100 µg/mL, respectively.

`COC(=O)C1=C(C)CS[C@@H]2[C@H](NC(=O)[C@H](N)c3ccccc3)C(=O)N12`: the figures for the MIC90 in assay [1] and in assay [3] were 61.78 µg/mL (≈ 171 µM) and above 100 µg/mL, respectively.
